From ChEMBL document CHEMBL4190397, “Design and Synthesis of Novel and Selective Glycine Transporter-1 (GlyT1) Inhibitors with Memory Enhancing Properties” (J Med Chem, 2018)

What was measured:
[1] = Apparent permeability from basolateral to apical side in MDCK-MDR1 cells monolayer at 5 uM after 60 mins by LC-MS/MS analysis; conditions: dog
[2] = molecular target: T1, Sodium- and chloride-dependent glycine transporter 2 (Homo sapiens, UniProt Q9Y345); assay: Inhibition of recombinant human GlyT2 expressed in HEK293 cells assessed as reduction in [14C]glycine uptake after 2 hrs by microbeta scintillation counting method; type: cell-based
T1 sequence (Q9Y345 whole entry): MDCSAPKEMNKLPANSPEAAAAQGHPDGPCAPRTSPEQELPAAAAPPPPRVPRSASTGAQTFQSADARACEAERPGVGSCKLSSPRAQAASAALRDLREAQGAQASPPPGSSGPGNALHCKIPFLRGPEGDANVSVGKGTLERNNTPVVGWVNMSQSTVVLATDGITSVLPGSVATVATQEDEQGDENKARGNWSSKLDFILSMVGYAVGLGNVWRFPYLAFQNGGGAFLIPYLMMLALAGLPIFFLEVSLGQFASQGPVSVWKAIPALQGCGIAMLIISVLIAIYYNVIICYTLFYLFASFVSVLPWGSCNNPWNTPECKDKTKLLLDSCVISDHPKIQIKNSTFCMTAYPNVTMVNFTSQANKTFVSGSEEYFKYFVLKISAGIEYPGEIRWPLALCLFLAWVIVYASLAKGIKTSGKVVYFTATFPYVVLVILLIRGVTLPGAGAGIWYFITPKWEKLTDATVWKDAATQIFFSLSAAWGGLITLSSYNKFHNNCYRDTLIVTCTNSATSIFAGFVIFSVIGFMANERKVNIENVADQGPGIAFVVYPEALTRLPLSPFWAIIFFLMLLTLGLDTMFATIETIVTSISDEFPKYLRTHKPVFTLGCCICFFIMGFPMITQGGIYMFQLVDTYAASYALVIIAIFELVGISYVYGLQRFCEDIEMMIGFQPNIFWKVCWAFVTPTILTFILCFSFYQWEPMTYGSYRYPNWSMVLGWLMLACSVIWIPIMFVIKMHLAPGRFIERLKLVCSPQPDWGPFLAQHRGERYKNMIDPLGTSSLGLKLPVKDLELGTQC

[3] = Unbound fraction in rat plasma at 1 uM by LC-MS/MS based equilibrium dialysis; type: ADME, cell-free
Method in brief: (§1)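 Rat plasma or brain homogenate (1:6 in 0.1 M PBS pH 7.2) spiked to 1.0 µM, in triplicate. Rapid equilibrium dialysis (MWCO 8000) against PBS, shaken at 37 °C for 6 h. Matrix-matched samples quantified by LC-MS/MS. fu = receiver/donor concentration; brain value corrected for homogenate dilution.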

[4] = Drug uptake in Sprague-Dawley rat brain at 10 mg/kg, po after 90 mins by LC-MS/MS analysis; type: ADME, organism-based; conditions: read-out: Drug uptake
Method in brief: (§2)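 Male SD rats (n=5) given a single oral dose of 10 mg/kg in NMP/PEG400/water (10:50:40). Plasma, total brain and CSF compound concentrations measured 90 min after dosing.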

[5] = Plasma concentration in Sprague-Dawley rat at 10 mg/kg, po after 90 mins by LC-MS/MS analysis; type: ADME, organism-based; method in brief: as §2
Rattus norvegicus [6] = assay: In vivo inhibition of GlyT1 in Sprague-Dawley rat assessed as CSF glycine levels at 10 mg/kg, po administered as single dose measured after 90 mins by LC-MS/MS analysis relative to control; type: functional
Method in brief: (§3)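 Male Sprague-Dawley rats (300−400 g, n = 5), fed ad libitum, dosed orally at 10 mg/kg (10 mL/kg) in NMP/PEG400/water (10:50:40), with a vehicle group (n = 5) in each study. CSF (~100 µL) taken under anaesthesia at 90 min. Glycine derivatised with Marfey's reagent, 13C2-15N-glycine internal standard, LC-MS/MS in negative ion mode. Expressed as % of vehicle; 1-way ANOVA.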

[7] = Unbound fraction in rat brain homogenate at 1 uM by LC-MS/MS based equilibrium dialysis; type: ADME, tissue-based; method in brief: as §1
Rattus norvegicus [8] = assay: In vivo inhibition of GlyT1 in Sprague-Dawley rat assessed as increase in CSF glycine levels at 10 mg/kg, po administered as single dose measured after 90 mins by LC-MS/MS analysis relative to control; type: functional; parameters: scale not given: the % may be the effect or the level left; method in brief: as §3
[9] = Drug uptake in Sprague-Dawley rat CSF at 10 mg/kg, po after 90 mins by LC-MS/MS analysis; type: ADME, organism-based, Cerebrospinal fluid; conditions: read-out: Drug uptake; method in brief: as §2
[10] = Ratio of free drug level in rat brain homogenate at 1 uM to IC50 for inhibition of GlyT1 in primary rat cortical neurons; type: tissue-based
[11] = Free drug level in rat brain homogenate at 1 uM by LC-MS/MS based equilibrium dialysis; type: ADME, tissue-based

Papp B→A at 1 h, 5 µM [1]	IC50 [2]	fraction unbound at 1 µM [3]	concentration at […] [4]	concentration at […] [5]	fraction unbound at 1 µM [7]	concentration at […] [9]	Ratio [10]	Drug uptake(free) [11]	SMILES	Activity (Rattus norvegicus [6])	Activity (Rattus norvegicus [8])
61.7 ×10⁻⁶ cm/s	> 10 µM								C[C@H](Oc1ccc(C#N)cc1C(=O)N1Cc2cn(-c3ccccc3F)nc2C1)C(F)(F)F		
58.9 ×10⁻⁶ cm/s	> 10 µM	0.047	605 nM	2140 nM	0.017	26 nM	0.37	10.3 nM	CS(=O)(=O)c1ccc(OCC2CC2)c(C(=O)N2Cc3cn(-c4ccccc4F)nc3C2)c1	7.6 µM	110%
